ChEMBL document CHEMBL2062469, “1-(2-Mercaptobenzenesulfonyl)-3-hydroxyguanidines--novel potent antiproliferatives, synthesis and in vitro biological activity” (2012)

How the values were obtained:
Type in all cases: functional
[1] = system: SN12C; test: Cytostatic activity against human SN12C cells
Outline: (§1)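 NCI-60 human tumor cell line screen run by the US National Cancer Institute under the NIH Developmental Therapeutics Program protocol. A single-dose prescreen at 10 µM came first. Selected compounds then went into the 5-dose assay. Cytostatic activity is reported as GI50 (µM).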

[2] = system: EKVX; test: Cytostatic activity against human EKVX cells; outline: as §1
[3] = system: NCI-H23; test: Cytostatic activity against human NCI-H23 cells; outline: as §1
[4] = system: MDA-MB-435; test: Cytostatic activity against human MDA-MB-435 cells; outline: as §1
[5] = system: HOP-62; test: Cytostatic activity against human HOP62 cells; outline: as §1
[6] = system: NCI/ADR-RES; test: Cytostatic activity against human NCI-ADR-RES cells; outline: as §1
[7] = system: HCC 2998; test: Cytostatic activity against human HCC2998 cells; outline: as §1
[8] = system: OVCAR-8; test: Cytostatic activity against human OVCAR8 cells; outline: as §1
[9] = Cytostatic activity against human […] cells; outline: as §1
[10] = system: CCRF-CEM; test: Cytostatic activity against human CCRF-CEM cells; outline: as §1
[11] = system: RXF 393; test: Cytostatic activity against human RXF393 cells; outline: as §1
[12] = system: HL-60(TB); test: Cytostatic activity against human HL-60(TB) cells
Outline: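 NCI-60 panel screen run per the NIH Developmental Therapeutics Program protocol. Agents first went through a one-dose test at 10 µM. Selected compounds were then run in a 5-dose assay, from which GI50 and TGI values were derived.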

[13] = system: MCF7; test: Cytostatic activity against human MCF7 cells; outline: as §1
[14] = system: T47D; test: Cytostatic activity against human T47D cells
Outline: (§2)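 Human tumour cell lines from the NCI-60 panel, tested at the US National Cancer Institute under the NIH Developmental Therapeutics Program protocol. A single-dose prescreen at 10 µM came first. Selected compounds then went to a 5-dose assay, which gave GI50 and TGI values in µM.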

[15] = system: NCI-H460; test: Cytostatic activity against human NCI-H460 cells; outline: as §1
[16] = system: M14; test: Cytostatic activity against human M14 cells; outline: as §1
[17] = system: SW-620; test: Cytostatic activity against human SW620 cells; outline: as §2
[18] = system: NCI-H322M; test: Cytostatic activity against human NCI-H322M cells; outline: as §1
[19] = system: K562; test: Cytostatic activity against human K562 cells; outline: as §1
[20] = system: SNB-19; test: Cytostatic activity against human SNB19 cells; outline: as §1
[21] = system: U-251; test: Cytostatic activity against human U251 cells; outline: as §2
[22] = system: SK-MEL-2; test: Cytostatic activity against human SK-MEL-2 cells; outline: as §1
[23] = system: SR; test: Cytostatic activity against human SR cells; outline: as §2
[24] = system: PC-3; test: Cytostatic activity against human PC3 cells; outline: as §1
[25] = system: ACHN; test: Cytostatic activity against human ACHN cells; outline: as §1
[26] = system: TK-10; test: Cytostatic activity against human TK10 cells; outline: as §2
[27] = system: SF-268; test: Cytostatic activity against human SF268 cells; outline: as §1
[28] = system: SK-MEL-5; test: Cytostatic activity against human SK-MEL-5 cells; outline: as §1
[29] = system: SK-MEL-28; test: Cytostatic activity against human SK-MEL-28 cells; outline: as §1
[30] = system: CAKI-1; test: Cytostatic activity against human Caki1 cells; outline: as §1
[31] = system: MDA-MB-468; test: Cytostatic activity against human MDA-MB-468 cells; outline: as §1
[32] = system: HCT-15; test: Cytostatic activity against human HCT15 cells; outline: as §1
[33] = system: HT-29; test: Cytostatic activity against human HT-29 cells; outline: as §1
[34] = system: NCI-H522; test: Cytostatic activity against human NCI-H522 cells; outline: as §1
[35] = system: NCI-H226; test: Cytostatic activity against human NCI-H226 cells; outline: as §1
[36] = system: HOP-92; test: Cytostatic activity against human HOP92 cells; outline: as §1
[37] = system: Malme-3M; test: Cytostatic activity against human MALME-3M cells; outline: as §1
[38] = system: Hs-578T; test: Cytostatic activity against human Hs 578T cells; outline: as §1
[39] = system: SF-539; test: Cytostatic activity against human SF539 cells; outline: as §1
[40] = system: UO-31; test: Cytostatic activity against human UO31 cells; outline: as §2
[41] = system: OVCAR-4; test: Cytostatic activity against human OVCAR4 cells; outline: as §1
[42] = system: OVCAR-5; test: Cytostatic activity against human OVCAR5 cells; outline: as §1
[43] = system: MDA-MB-231; test: Cytostatic activity against human MDA-MB-231/ATCC cells; outline: as §1
[44] = system: A549; test: Cytostatic activity against human A549/ATCC cells; outline: as §1
[45] = system: COLO 205; test: Cytostatic activity against human COLO205 cells; outline: as §1
[46] = system: UACC-62; test: Cytostatic activity against human UACC62 cells; outline: as §2
[47] = system: MOLT-4; test: Cytostatic activity against human MOLT4 cells; outline: as §1
[48] = system: LOX IMVI; test: Cytostatic activity against human LOXIMVI cells; outline: as §1
[49] = system: SNB-75; test: Cytostatic activity against human SNB75 cells; outline: as §2
[50] = system: KM12; test: Cytostatic activity against human KM12 cells; outline: as §1
[51] = system: UACC-257; test: Cytostatic activity against human UACC257 cells; outline: as §2
[52] = system: HCT-116; test: Cytostatic activity against human HCT116 cells; outline: as §1
[53] = system: OVCAR-3; test: Cytostatic activity against human OVCAR3 cells; outline: as §1
[54] = system: IGROV-1; test: Cytostatic activity against human IGROV1 cells; outline: as §1
[55] = system: SF-295; test: Cytostatic activity against human SF295 cells; outline: as §1
[56] = system: A498; test: Cytostatic activity against human A498 cells; outline: as §1
[57] = system: DU-145; test: Cytostatic activity against human DU145 cells; outline: as §1

N=C(NO)NS(=O)(=O)c1cc(-c2nnc(-c3ccc(Cl)cc3)s2)c(Cl)cc1SCc1ccccc1
GI50 [1]: 1670 nM
TGI [1]: 3200 nM
GI50 [2]: 1990 nM
TGI [2]: 4120 nM
GI50 [3]: 1700 nM
TGI [3]: 3730 nM
GI50 [4]: 2110 nM
TGI [4]: 4170 nM
GI50 [5]: 2050 nM
TGI [5]: 3980 nM
GI50 [6]: 7390 nM
GI50 [7]: 1810 nM
TGI [7]: 3420 nM
GI50 [8]: 2030 nM
TGI [8]: 4300 nM
GI50 [9]: 1740 nM
TGI [9]: 4340 nM
GI50 [10]: 840 nM
TGI [10]: 3830 nM
GI50 [11]: 1660 nM
TGI [11]: 3040 nM
GI50 [12]: 1780 nM
TGI [12]: 4530 nM
GI50 [13]: 1570 nM
TGI [13]: 3030 nM
GI50 [14]: 2070 nM
TGI [14]: 4810 nM
GI50 [15]: 1730 nM
TGI [15]: 3490 nM
GI50 [16]: 1680 nM
TGI [16]: 3200 nM
GI50 [17]: 1470 nM
TGI [17]: 3070 nM
GI50 [18]: 1930 nM
TGI [18]: 3990 nM
GI50 [19]: 2230 nM
TGI [19]: 6310 nM
GI50 [20]: 1740 nM
TGI [20]: 3420 nM
GI50 [21]: 1540 nM
TGI [21]: 3090 nM
GI50 [22]: 1750 nM
TGI [22]: 3500 nM
GI50 [23]: 1450 nM
TGI [23]: 4200 nM
GI50 [24]: 1740 nM
TGI [24]: 3270 nM
GI50 [25]: 1710 nM
TGI [25]: 3150 nM
GI50 [26]: 1870 nM
TGI [26]: 3430 nM
GI50 [27]: 1900 nM
TGI [27]: 4210 nM
GI50 [28]: 1580 nM
TGI [28]: 3050 nM
GI50 [29]: 1910 nM
TGI [29]: 3470 nM
GI50 [30]: 2270 nM
TGI [30]: 4670 nM
GI50 [31]: 1520 nM
TGI [31]: 2850 nM
GI50 [32]: 1570 nM
TGI [32]: 3170 nM
GI50 [33]: 1670 nM
TGI [33]: 3130 nM
GI50 [34]: 1670 nM
TGI [34]: 3410 nM
GI50 [35]: 2070 nM
TGI [35]: 4050 nM
GI50 [36]: 2760 nM
TGI [36]: 7420 nM
GI50 [37]: 1960 nM
TGI [37]: 4030 nM
GI50 [38]: 2510 nM
TGI [38]: 7260 nM
GI50 [39]: 1970 nM
TGI [39]: 3900 nM
GI50 [40]: 1990 nM
TGI [40]: 4680 nM
GI50 [41]: 1650 nM
TGI [41]: 4010 nM
GI50 [42]: 1600 nM
TGI [42]: 3020 nM
GI50 [43]: 2070 nM
TGI [43]: 4790 nM
GI50 [44]: 2250 nM
TGI [44]: 5640 nM
GI50 [45]: 1890 nM
TGI [45]: 3740 nM
GI50 [46]: 2020 nM
TGI [46]: 3760 nM
GI50 [47]: 1250 nM
TGI [47]: 3570 nM
GI50 [48]: 1680 nM
TGI [48]: 3470 nM
GI50 [49]: 1490 nM
TGI [49]: 3180 nM
GI50 [50]: 1750 nM
TGI [50]: 3330 nM
GI50 [51]: 2100 nM
TGI [51]: 4050 nM
GI50 [52]: 1560 nM
TGI [52]: 3110 nM
GI50 [53]: 1670 nM
TGI [53]: 3120 nM
GI50 [54]: 2570 nM
TGI [54]: 5380 nM
GI50 [55]: 2210 nM
TGI [55]: 4650 nM
GI50 [56]: 1750 nM
TGI [56]: 5550 nM
GI50 [57]: 1730 nM
TGI [57]: 3100 nM
